Compound activity as filed in PubChem.
NPY2 pot ag – NPY-Y2 potentiators or agonists, primary screen, cell-based | Neuropeptide Y receptor type 2 (Homo sapiens), P49146 | cells expressing NPY-Y2, potentiator/agonist read-out | activation, % at 3.6 µM | hit rate 0.45% among 220,000 | AID 1359, 2008; in the data active means activation above about 27%;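 further: cells stimulated with NPY near EC25 plus isoproterenol at EC100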
NPY1 pot ag – NPY-Y1 receptor potentiators or agonists, primary screen, cell-based; Neuropeptide Y receptor type 1 (Homo sapiens), P25929; NPY-Y1 expressing cells, potentiator/agonist activation; activation, % at 3.6 µM; hit rate 0.37% among 220,000; AID 1304, 2008; in the data active means activation above about 33%, passing the limit was not always enough;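 further: cells stimulated with NPY at EC10 then isoproterenol at EC100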
Target sequence (P25929 whole entry, looked up): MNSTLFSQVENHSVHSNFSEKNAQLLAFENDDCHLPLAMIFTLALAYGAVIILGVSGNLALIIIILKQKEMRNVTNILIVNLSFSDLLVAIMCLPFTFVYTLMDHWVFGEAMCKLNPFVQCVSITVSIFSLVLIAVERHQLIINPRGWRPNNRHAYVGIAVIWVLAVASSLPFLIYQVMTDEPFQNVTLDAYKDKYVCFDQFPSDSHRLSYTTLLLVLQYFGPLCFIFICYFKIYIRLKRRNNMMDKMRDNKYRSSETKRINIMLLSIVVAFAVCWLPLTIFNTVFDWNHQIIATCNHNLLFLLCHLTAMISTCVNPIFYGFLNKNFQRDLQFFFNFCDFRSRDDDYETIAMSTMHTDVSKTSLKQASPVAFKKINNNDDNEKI
NPY-Y1 antag – NPY-Y1 receptor antagonists, primary screen, cell-based | HEK293-CNG Y1 cells, membrane potential fluorescence; NPY at EC95, then isoproterenol | inhibition, % at 3.6 µM | hit rate 1% among 200,000 | AID 1040, 2008;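 active means inhibition above the campaign mean inhibition of all tested compounds plus 3 SD, cut at about 20% in these data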
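Material: HEK293 Y1/CNG channel cell line; also added: NPY (25 nM), isoproterenol (1 µM), Ro 20-1724 (25 µM); doses: one concentration, 3.6 µM, in 0.4% DMSO; schedule: compound incubation 1 h at room temperature, readout 45 min post-stimulation; technique: membrane potential fluorescence; measure: fluorescence ratio normalized to % inhibition between controls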
NPY-Y2 antag – NPY-Y2 receptor antagonists, primary screen, cell-based; inhibition, % at 2.7 µM; Neuropeptide Y receptor type 2 (Homo sapiens), P49146; NPY-Y2 expressing cells, antagonist mode; hit rate 0.99% among 140,000
NPY-Y1 ant conf – NPY-Y1 receptor antagonists, retest of hits, confirmation, HEK293-CNG cells, membrane potential fluorescence, triplicate; shares compounds with NPY-Y1 antag; inhibition, % at 3.6 µM; cAMP; NPY challenge against isoproterenol-raised cAMP; AID 1254, 2008; hit rate 21% among 1,200; in the data active means inhibition above about 20%
NPY2 antag ctr – NPY-Y2 receptor antagonists, selectivity check, confirmation, counter-screen for NPY-Y1 antagonist project, HEK293-CNG cells, membrane potential fluorescence, triplicate | shares compounds with NPY-Y1 antag | antagonism; cells given NPY, then isoproterenol | inhibition, % at 3.6 µM | hit rate 28% among 1,200 | AID 1255, 2008
A number is an active result; – = inactive; · = no result shown; ! = not active in a repeat. Shown are actives, neighbours in structure and some others; about 1.9% of the full set was active somewhere. Unless noted, no stated cut-off is given here; in the data, active means inhibition above about 17%; inactive means the rest.

SMILES | NPY2 pot ag | NPY1 pot ag | NPY-Y1 antag | NPY-Y2 antag | NPY-Y1 ant conf | NPY2 antag ctr
Cc1noc(C)c1CSc1nc2[nH]ncc2c(=O)n1-c1ccccc1 | – | – | 21 | – | – | –
CC(C)(C)C(=O)Nc1cc2nn(-c3ccccc3)nc2cc1Cl | – | – | 20 | – | – | –
O=C(COc1ccc(Cl)cc1)N(Cc1ccccc1)c1nc(-c2ccccc2)cs1 | – | – | – | – | · | ·
N[C@@H](Cc1cc(I)c(Oc2ccc(O)c(I)c2)c(I)c1)C(=O)O | – | – | 59! | – | – | –
CCSc1nnc(NC(=O)COc2ccc(Cl)cc2)s1 | – | – | – | · | · | ·
Cc1ccccc1N=CC=C1OC(C)(C)C(C)(C)O1 | – | – | – | – | · | ·
COc1ccc(C2=NOC(C(=O)NCc3cccs3)C2)cc1OC (stereo not given) | – | – | 23 | – | – | –
Cn1c2c(c(=O)n(C)c1=O)C(C(F)(F)F)(C(F)(F)F)N=C(CCC1CCCCC1)N2 | – | – | 22 | – | – | 40
CC(Sc1nnc(-c2cccs2)n1Cc1ccccc1)C(=O)NCc1ccc2c(c1)OCO2 (stereo not given) | – | – | 24 | – | – | –
COc1cc(NC(=O)c2ccc(Cl)cc2)c(OC)cc1Cl | – | – | 31 | – | – | –
COCC(=O)Nc1ccccc1C#N | – | – | 21 | – | – | –
COc1cc(NC(=O)C2COc3ccccc3O2)c(OC)cc1Cl (stereo not given) | – | – | 31 | – | – | –
CCN(CC)C(=O)/C(=C\c1ccc(Br)cc1)NC(=O)c1ccccc1OC | – | – | 23.4 | – | – | –
COc1cccc(N2CCN(c3ncnc4c3[nH]c3ccccc34)CC2C)c1 (stereo not given) | – | – | – | – | · | ·
CC(C)OC(=O)CCCNc1ccc([N+](=O)[O-])cc1[N+](=O)[O-] | – | – | – | – | · | ·
CCCCNC(=O)CN1C(=O)NC2(CCCc3ccccc32)C1=O (stereo not given) | – | – | 25 | – | – | –
Cc1cc(C)c(S(=O)(=O)N2CCCOC2CNC(=O)C(=O)NCc2ccncc2)c(C)c1 (stereo not given) | – | – | – | – | · | ·
C=CCN(C(=O)CSc1nc2c(sc3ccccc32)c(=O)n1CCN(CC)CC)c1ccccc1 | – | – | 23 | · | 44 | 65
CCN(CC)c1ccc(N=Nc2nn(C)c(C)c2[N+](=O)[O-])cc1 | – | – | – | – | · | ·
C=CCN(C(=O)CSc1nc2ccsc2c(=O)n1Cc1ccccn1)c1ccccc1 | – | – | – | · | · | ·
c1ccc2c(Nc3ccc4c(c3)OCCO4)c3c(nc2c1)CCC3 | – | – | – | · | · | ·
Cc1ccc(C(=O)Nc2ccc(S(=O)(=O)NCc3ccco3)cc2)cc1 | – | – | – | – | · | ·
O=C(COC(=O)[C@@H]1CC(O)CN1S(=O)(=O)c1ccc2c(c1)OCCO2)NCc1ccc(F)cc1 (stereo not given in full) | – | – | – | · | · | ·
COc1ccc(C2=NOC(C(=O)NCc3ccc(F)cc3)C2)cc1 (stereo not given) | – | – | 41 | – | – | –
CCCNC(=O)c1csc2c1CCCCC2 | – | – | – | – | · | ·
SMILES | NPY2 pot ag | NPY1 pot ag | NPY-Y1 antag | NPY-Y2 antag | NPY-Y1 ant conf | NPY2 antag ctr
Cc1cc(Cl)c(OCCOCCN2CCCC(C)C2)c(Br)c1 (stereo not given) | – | – | 23 | · | – | –
COc1ccc(-n2c(C)cc(C(=O)CN3C(=O)c4ccccc4C3=O)c2C)cc1 | – | – | – | – | · | ·
COc1nc(N)c(S(=O)(=O)c2ccccc2)cc1C#N | – | – | – | – | · | ·
O=C(/C=C/c1ccccc1)Nc1ccc(Cl)cn1 | – | – | – | · | · | ·
CCN(CC)CCNCc1cc(Cl)ccc1OCc1ccccc1F | – | – | 24 | · | – | –
COc1ccccc1-c1nnc(NC(=O)CSc2nncn2C)s1 | – | – | – | · | · | ·
O=C(NCc1ccco1)C1CCCN1C(=O)Nc1ccccc1Cl (stereo not given) | – | – | – | · | · | ·
